Data set [1] relates to L. infantum promastigotes. Kind of data set: Nitrite concentration by Griess test, L. infantum promastigote culture. The class given is cell-based. Conditions: 5 days, 25, 50 and 100 μM. In outline: (§1)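 L. infantum promastigote or T. cruzi epimastigote cultures (5 × 10^6 parasites/well) were incubated 5 days with test compound at 25, 50 and 100 μM, with untreated wells as controls. Supernatants were mixed with 1% sulfanilamide in 50% acetic acid, then after 15 min with 1% N-naphthylethylenediamine in 50% acetic acid, and read at 540 nm. Nitrite (μM) was taken from a sodium nitrite standard curve (detection limit 1.56 μM). Run in triplicate.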

The test system of data set [2] is promastigotes of L. infantum. The class given is cell-based. Conditions: presence vs absence of D,L-folic acid. In outline: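 L. infantum promastigotes were treated with test compound with or without D,L-folic acid, following the promastigote MTT viability protocol (72 h, 25 °C, formazan read at 570 nm). IC50 was determined in each condition and compared.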
Data set [3] deals with Salmonella typhimurium TA 98 strain. The experiment in a line: Mutagenicity Ames test. Type of data set: cell-based.
Data set [4] has as its system amastigotes of L. braziliensis. The experiment in a line: Ex vivo antiamastigote activity of L. braziliensis. The class given is cell-based, L. braziliensis (MHOM/BZ/82/M2903). The settings on record: Leishmania braziliensis, 48 h, read-out: amastigote, IC50 L. braziliensis. In a few lines: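 L. braziliensis MHOM/BZ/82/M2903 amastigotes were taken from footpad lesions of infected BALB/c mice. Macrophages were removed by brief centrifugation (3000 rpm, 2–3 min). Amastigotes were kept at 37 °C, pH 5.5, in supplemented M199 with 10% FCS. At 2 × 10^6/mL they were exposed to 1.0–50.0 μM test compound (controls 1% DMSO). At 48 h parasites were counted in a Neubauer chamber against untreated controls. S.I. = peritoneal macrophage CC50 / amastigote IC50.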

Data set [5] relates to epimastigotes of T. cruzi. Kind of data set: In vitro anti-T. cruzi evaluation on epimastigotes. The class given is cell-based, T. cruzi (CL Brener clone). In outline: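 Turbidity (A595) was read at day 0 and day 5. PGI was calculated relative to untreated controls, with single-point PGI at 25 μM. IC50 is the concentration […]. At least three experiments.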

Data set [6] relates to promastigotes of L. infantum. The experiment in a line: Effect of metal cations on IC50 on L. infantum promastigotes. Type of data set: cell-based. Conditions: Leishmania parasites, metal cation at 1 μM. In outline:
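L. infantum promastigotes were treated with test compound alone or with a metal cation (Fe3+, Cu2+ or Zn2+) at 1 μM, following the promastigote MTT viability protocol. IC50 was determined with and without the cation and compared.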

In data set [7] the test system is promastigotes of L. braziliensis. Kind of data set: In vitro growth inhibition of L. braziliensis promastigotes. Conditions: Leishmania braziliensis, read-out: promastigote, IC50 L. braziliensis. The class given is cell-based, Leishmania (V) braziliensis (MHOM/BR/75/M2903).
Data set [8] is described as follows: Cytotoxicity on J774.1A macrophages. Type of data set: cell-based. The settings on record: mouse, J774.1A macrophages, J774.1A macrophage, CC50, 48 h, MTT. In outline: (§2)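 Peritoneal or J774.1A macrophages were grown in DMEM with 10% heat-inactivated FBS, L-glutamine and penicillin/streptomycin. Cells were seeded at 5 × 10^4 cells/well for 24 h at 37 °C, 5% CO2, then given test compound at 10–100 μM (from 25,000 μM DMSO stock) for 48 h. MTT (0.4 mg/mL, 4 h, 37 °C) was dissolved in DMSO and read at 570 nm. Cytotoxicity was expressed relative to negative controls. At least three experiments.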

Data set [9] can be described thus: Cytotoxicity on primary peritoneal macrophages. Type of data set: cell-based, mouse. Conditions: mouse, primary peritoneal macrophages, peritoneal macrophage, CC50, 48 h, MTT. In a few lines: as §2
Data set [10] in a line: Oxidative decomposition followed by NMR. The class given is physicochemical. The settings on record: 2 weeks of incubation with H2O2.
For data set [11], the system named is promastigotes of L. infantum. The experiment in a line: In vitro growth inhibition of L. infantum promastigotes. The settings on record: Leishmania infantum, 72 h, read-out: promastigote, IC50 L. infantum. The class given is cell-based, Leishmania infantum (MHOM MA67I7MAP263). In outline: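 L. infantum MHOM MA67I7MAP263 promastigotes at 2 × 10^6 parasites/mL were exposed to 0.5–25 μM test compound for 72 h at 25 °C. Dilutions came from a 3000 μM DMSO stock, with final DMSO ≤1%. MTT (0.4 mg/mL) was added for 4 h at 37 °C, formazan was dissolved in DMSO and read at 570 nm. Inhibition was calculated against untreated controls. At least three experiments, mean ± SD.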

For data set [12], the system named is epimastigotes of T. cruzi. Kind of data set: Antifolate activity: IC50 on T. cruzi epimastigotes with and without folic acid. Type of data set: cell-based. Conditions: presence vs absence of D,L-folic acid. In a few lines: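 T. cruzi epimastigotes were treated with test compound with or without D,L-folic acid, following the epimastigote turbidimetric viability protocol (120 h, 25 °C, A595). IC50 was determined in each condition and compared.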

Data set [13] is described as follows: Solubility, qualitative remarks. Conditions: qualitative remark. The class given is physicochemical.
A further data set relates to T. cruzi epimastigotes. The experiment in a line: Nitrite concentration by Griess test, T. cruzi epimastigote culture. Type of data set: cell-based. The settings on record: 5 days, 25, 50 and 100 μM. In a few lines:
as §1

Another data set relates to J774.1A macrophages. Conditions: read-out: J774.1A macrophage, CC50; cited from earlier work.
Data set [14] concerns epimastigotes of T. cruzi. The settings on record: cited from earlier work.
[15] abbreviates: CC50 (J774.1A) / IC50 of epimastigotes (T. cruzi).

Like-named read-outs stand apart in the source and are kept apart here. Marks after values point to notes of the source that are not given here.

Take `NNc1nc(-c2ccc(Cl)cc2)nc2ccccc12` [3c, (Z)-1-(2-(4-chlorophenyl)quinazolin-4(3H)-ylidene)hydrazine]: the “nitrite ion production (Griess test)” value (in data set [1]; in the data set with T. cruzi epimastigotes) was “appreciable amount of nitrite ion in sub-micromolar ranges” throughout. The “change of IC50 on addition of folic acid (FA)” value is reported as “modest increase in IC50” in data set [2] and “Increasing IC50 values by about twofold” in [12]. Moreover, the revertants number was 8.0 ± 2.0 in [3] (dose 27.9 μg/plate); 4.5 ± 2.0 in [3] (dose 37.2 μg/plate); 5.0 ± 0.5 in [3] (dose 55.8 μg/plate); 8.0 ± 1.0 in [3] (dose 111.7 μg/plate); 9.5 ± 0.5 in [3] (dose 335.0 μg/plate). Besides, the IC50 in [4] turned out to be 8.96 ± 0.53 µM; in data set [5] (Trypanosoma cruzi, 120 h, read-out: epimastigote, IC50 T. cruzi), 11.5 ± 0.49 µM; in [7] it was 5.12 ± 0.32 µM; in [11], 1.56 ± 0.09 µM. Besides, the “S.I.T.cruzi (selectivity index), column epimastigote, IC50 (μM) T. cruzi (S.I.T.cruzi)” value in [5] (setting [15]) is 9.1. The “change of IC50 in the presence of Cu2+” value in data set [6] is recorded as “increase in IC50 values”. In addition, the CC50 at 48 h worked out at 105 ± 5.66 µM in data set [8] and 89.9 ± 3.77 µM in data set [9]. The “decomposition under oxidative conditions” value in data set [10] is listed as “decomposed in at least three additional products”. For the same molecule, in [13], the solubility in culture result is “appreciable solubility”.

For `CC1CS(=O)(=O)CCN1/N=C/c1ccc([N+](=O)[O-])o1` (centres unmarked) [nifurtimox], the CC50 in the data set with J774.1A macrophages is 280 ± 4 µM. Besides, the “S.I.T.cruzi (selectivity index)” value in data set [14] (setting [15]) is reported as 36 ^c. The IC50 in [14] (read-out: epimastigote, IC50 T. cruzi, anti-Chagasic reference) was 7.7 ± 0.5 µM. The “change of IC50 on addition of folic acid (FA)” value in data set [12] is “not affected”.

These data come from paper PMC9773939 (ACS Omega, 2022).
